Laboratory results taken from ChEMBL document CHEMBL4765368, “Structure guided design and synthesis of furyl thiazolidinedione derivatives as inhibitors of GLUT 1 and GLUT 4, and evaluation of their anti-leukemic potential” (Eur J Med Chem, 2020).
The source made the active and inactive calls. The rule behind the calls is not given here.

What was measured:
CCRF-CEM [1] = assay: Induction of apoptosis in human CCRF-CEM cells assessed as late apoptotic cells at CC50 measured after 24 hrs by AnnexinV-FITC/propidium iodide staining based flow cytometry analysis relative to control; assay type: functional
Outline: (§1)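 CCRF-CEM cells in RPMI with 10% FBS were seeded in 24-well plates, incubated overnight, given fresh medium, then treated for 24 h. Cells were PBS-washed, spun at 500 g for 5 min at 4 °C, and resuspended in ice-cold binding buffer. They were stained with annexin V-FITC and PI for 15 min on ice in the dark, then read by flow cytometry. Untreated cells were the negative control; triplicates.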

CCRF-CEM [2] = assay: Induction of apoptosis in human CCRF-CEM cells assessed as live cells at CC50 measured after 24 hrs by AnnexinV-FITC/propidium iodide staining based flow cytometry analysis (reference value: 92.15%); assay type: functional; outline: as §1
CCRF-CEM [3] = assay: Induction of apoptosis in human CCRF-CEM cells assessed as necrotic cells at CC50 measured after 24 hrs by AnnexinV-FITC/propidium iodide staining based flow cytometry analysis relative to control; assay type: functional; outline: as §1
CCRF-CEM [4] = assay: Cell cycle arrest in human CCRF-CEM cells assessed as decrease in accumulation at G0/G1 phase measured after 72 hrs by NIM-DAPI staining based flow cytometry; assay type: functional
Outline: (§2)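 An asynchronous CEM culture was seeded at 100,000 cells/well in 1 mL complete RPMI and exposed to 10, 25 or 50 μM for 72 h. Controls were untreated cells, DMSO and hydrogen peroxide. Cells were pelleted at 262 g, resuspended, and stained with NIM-DAPI, which permeabilizes and stains DNA in one step. About 100,000 events per sample were read by flow cytometry. Triplicates.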

CCRF-CEM [5] = assay: Cell cycle arrest in human CCRF-CEM cells assessed as decrease in accumulation at S phase measured after 72 hrs by NIM-DAPI staining based flow cytometry; assay type: functional; outline: as §2
CCRF-CEM [6] = assay: Cell cycle arrest in human CCRF-CEM cells assessed as decrease in accumulation at G2/M phase measured after 72 hrs by NIM-DAPI staining based flow cytometry; assay type: functional; outline: as §2
[7] = Cytotoxicity against human WBC assessed as reduction in cell viability measured after 48 hrs by MTT assay; assay type: tissue-based
Outline: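 WBCs were isolated from donor blood by HiSep density centrifugation, followed by RBC lysis and PBS washes, and held overnight at 37 °C with 5% CO2. Compound at 2.5–100 μM for 48 h. After two PBS washes, MTT was added for 4 h at 37 °C, formazan was dissolved in DMSO, and absorbance was read at 570 nm. IC50 taken from the dose-response curve.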

[8] = Selectivity index, ratio of IC50 for human WBC to CC50 for human CCRF-CEM cells
Outline: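 Donor blood was layered on HiSep and centrifuged at 400×g for 30 min; mononuclear cells were washed and RBC-lysed to give WBCs. WBCs were seeded overnight at 37 °C, 5% CO2, then exposed to 2.5–100 µM for 48 h. MTT was added for 4 h at 37 °C, formazan was dissolved in DMSO and A570 read. The CEM CC50 came from a 48 h Hoechst/PI imaging assay.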

[9] = Toxicity in SCID mouse assessed as distress at 1000 mg/kg, ip administered as single dose; assay type: organism-based; details: in vivo
[10] = Toxicity in SCID mouse assessed as distress at 1000 mg/kg, ip administered as single dose measured within 6 hrs; assay type: organism-based; details: in vivo
CCRF-CEM [11] = assay: Antitumor activity against human CCRF-CEM cells xenografted in SCID mouse assessed as reduction in tumor growth at 50 mg/kg, ip administered daily for 5 days with 2 days interval for 18 days; assay type: functional, organism-based; details: time 18.0 day
Outline: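 SCID mice aged 8-10 weeks, in individually ventilated cages on a 12 h light/dark cycle, autoclaved pellets and water ad libitum. 1×10^5 CEM cells were injected on the back to form palpable tumors, which were minced and regrafted. Compound given 50 mg/kg i.p. on days 1-5, 8-12 and 15-18. Saline vehicle group; doxorubicin 20 mg/kg i.p. reference group. n=6 per group. Tumor volume by caliper every two days as (width)² x length/2.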

[12] = Toxicity in SCID mouse xenografted with human CCRF-CEM cells assessed as body weight loss at 50 mg/kg, ip administered daily for 5 days with 2 days interval for 18 days; assay type: organism-based; details: in vivo, 432 h, time 18 day
Homo sapiens = species on record: Homo sapiens; assay: Selectivity ratio of IC50 for inhibition of transport activity of human GLUT4 expressed in hexose transporter deficient W4000fgy1 erg4 yeast cells to IC50 for inhibition of transport activity of human GLUT1 expressed in hexose transporter deficient VW4000fgy1 yeast cells; assay type: cell-based
Outline: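 GLUT1 (VW4000fgy1) or GLUT4 (VW4000fgy1erg4) hxt0 yeast were grown on maltose and then glucose and resuspended in PBS pH 7.4 at OD600 ~10. Compound was used at 0.1–100 μM, final 1% DMSO. Uptake of 5 mM 14C-glucose over 10 min was stopped with ice-cold quench buffer, filtered and counted by scintillation. IC50 was taken from dose-response curves of three independent measurements.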

HS27 = assay: Cytotoxicity against human HS27 cells assessed as cell death at 100 uM measured after 48 hrs by Hoechst 33342/propidium iodide staining based imaging analysis relative to control; details: hs27, 48 h
Outline: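 HS-27 fibroblasts in DMEM with 10% FBS and penicillin/streptomycin at 37 °C, 5% CO2, seeded at 3,000 cells/well. Treated 48 h with DMSO-dissolved compound (0.5–100 µM range) in quadruplicate. Hoechst 33342 and PI were added 2 h before imaging, and Hoechst/PI-colocalised nuclei were scored as dead. Controls were DMSO vehicle, H2O2 and untreated cells.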

SMILES | Activity (CCRF-CEM [1]) [%] | Activity (CCRF-CEM [2]) [%] | Activity (CCRF-CEM [3]) [%] | Activity (CCRF-CEM [4]) | Activity (CCRF-CEM [5]) | Activity (CCRF-CEM [6]) | IC50 [7] [µM] | Ratio IC50 [8] | Activity [9] | Activity [10] | Activity (CCRF-CEM [11]) | Activity [12] | Ratio IC50 (Homo sapiens) | Activity (HS27) [%]
O=C(CN1C(=O)S/C(=C/c2ccco2)C1=O)Nc1nc2ccccc2s1 | 55.87 | 26.14 | 16.6 | Dose-dependent effect | Dose-dependent effect | Dose-dependent effect | 187 | 107 | Toxic | Non-Toxic | Active | Non-Toxic | – | –
O=C(CN1C(=O)S/C(=C/c2ccco2)C1=O)Nc1ccc(Cl)c(Cl)c1 | – | – | – | – | – | – | – | – | – | – | – | – | 10 | 27.32
